Assay results as given in ChEMBL document CHEMBL1138797, “6-azapyrimidine-2'-deoxy-4'-thionucleosides: antiviral agents against TK+ and TK- HSV and VZV strains” (J Med Chem, 2004).
Values after ≈ are worked out from the molar mass of the structure shown.

Experiments:
E6SM [1] = experiment: Effective concentration required to reduce HSV-1 strain KOS virus plaque formation by 50% in E6SM Cell Culture; format: functional, cell-based; conditions: Homo sapiens
Method in brief: (§1)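 Confluent E6SM cell cultures in microtiter trays were infected with 20 PFU for a 1 h adsorption period, then washed free of residual virus and incubated with serial compound dilutions (400, 200, 100, ... μg/mL). Plaque formation was read when cytopathicity was complete in virus controls. […] The TK-deficient HSV-1 line refers to HSV-1/TK⁻ ACVʳ.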

HEL [2] = experiment: Effective concentration required to reduce […] (thymidine kinase deficient) VZV strain YS/R virus plaque formation by 50% in HEL cell culture; format: functional, cell-based, Human alphaherpesvirus 3; conditions: Homo sapiens
HEL [3] = experiment: Effective concentration required to reduce […] (thymidine kinase deficient) VZV strain 07/1 virus plaque formation by 50% in HEL cell culture; format: functional, cell-based, Human alphaherpesvirus 3; conditions: Homo sapiens
E6SM [4] = experiment: Effective concentration required to reduce vaccinia virus plaque formation by 50% in E6SM Cell Culture; format: functional, cell-based; conditions: Homo sapiens; method in brief: as §1
E6SM [5] = experiment: Minimum cytotoxic concentration that caused a microscopically detectable alteration of cell morphology in E6SM Cell Culture; format: functional; conditions: Homo sapiens
HEL [6] = experiment: Effective concentration required to reduce CMV AD169 strain virus plaque formation by 50% in HEL cell culture; format: functional, cell-based, Cytomegalovirus; conditions: Homo sapiens
Method in brief: (§2)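 Plaque-reduction assay in confluent HEL cell cultures. After 1 h adsorption of a 20 PFU virus input, residual virus was removed and cells were incubated with graded compound concentrations. Plaques were scored once cytopathicity was complete in untreated infected controls. […] The TK-deficient VZV line refers to strain YS/R.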

E6SM [7] = experiment: Effective concentration required to reduce HSV-2 strain G virus plaque formation by 50% in E6SM Cell Culture; format: functional, cell-based; conditions: Homo sapiens; method in brief: as §1
E6SM [8] = experiment: Effective concentration required to reduce HSV-1 strain KOS ACV virus plaque formation by 50% in E6SM Cell Culture; format: functional, cell-based; conditions: Homo sapiens; method in brief: as §1
HEL [9] = experiment: Effective concentration required to reduce CMV davis strain virus plaque formation by 50% in HEL cell culture; format: functional, cell-based, Cytomegalovirus; conditions: Homo sapiens; method in brief: as §2
[10] = Minimum cytotoxic concentration that causes microscopically detectable alteration of cell morphology in HEL cell culture; format: cell-based; conditions: human, HEL cells
HEL [11] = experiment: Effective concentration required to reduce TK+ (thymidine kinase presence) VZV strain YS virus plaque formation by 50% in HEL cell culture; format: functional, cell-based, Human alphaherpesvirus 3; conditions: Homo sapiens
[12] = Cytotoxic concentration required to reduce HEL cell growth by 50%; format: cell-based; conditions: human, HEL cells
HEL [13] = experiment: Effective concentration required to reduce TK+ (thymidine kinase presence) VZV strain OKA virus plaque formation by 50% in HEL cell culture; format: functional, cell-based, Human alphaherpesvirus 3; conditions: Homo sapiens
HEL [14] = experiment: Effective concentration required to reduce […] (thymidine kinase deficient) VZV strain YS/R virus plaque formation by 50% in HEL cell culture; No complete inhibition; format: functional, cell-based, Human alphaherpesvirus 3; conditions: Homo sapiens; method in brief: as §2

Row | Structure (SMILES) | EC50 (E6SM [1]) [µg/mL] | EC50 (HEL [2]) [µM] | EC50 (HEL [3]) [µM] | EC50 (E6SM [4]) [µg/mL] | MCC (E6SM [5]) [µg/mL] | EC50 (HEL [6]) [µM] | EC50 (E6SM [7]) [µg/mL] | EC50 (E6SM [8]) [µg/mL] | EC50 (HEL [9]) [µM] | MCC [10] [µM] | EC50 (HEL [11]) [µM] | CC50 [12] [µM] | EC50 (HEL [13]) [µM] | EC50 (HEL [14]) [µM]
1 | CC(=O)OC[C@H]1S[C@@H](n2nc(C)c(=S)[nH]c2=O)C[C@@H]1OC(C)=O | > 8 | > 40 | > 40 | > 8 | ≥ 40 | > 40 | > 8 | > 8 | > 40 | > 40 | > 40 | > 40 | > 40 | 
2 | Cc1nn([C@H]2C[C@H](O)[C@@H](CO)S2)c(=O)[nH]c1=S | 120 (≈ 436 µM) | > 40 | > 40 | 120 (≈ 436 µM) | > 200 | > 40 | 120 (≈ 436 µM) | 120 (≈ 436 µM) | > 40 | > 40 | > 40 | > 40 | > 40 | 
3 | O=c1[nH]c(=O)n([C@H]2C[C@H](O)[C@@H](CO)O2)cc1/C=C/Br [BRIVUDINE] | 0.01 (≈ 0.03 µM) | 56 | 29 | > 400 | > 400 | > 150 | 80 (≈ 240 µM) | 16 (≈ 48 µM) | > 400 |  | 0.003 |  | 0.003 | 
4 | Nc1nc2c(ncn2COCCO)c(=O)[nH]1 [ACYCLOVIR] | 0.07 (≈ 0.311 µM) |  |  | 0.38 (≈ 1.69 µM) | > 400 | > 200 | 0.07 (≈ 0.311 µM) | 48 (≈ 213 µM) | > 400 |  |  |  |  | 
5 | Nc1nc2c(ncn2COC(CO)CO)c(=O)[nH]1 [GANCICLOVIR] | 0.004 (≈ 0.0157 µM) |  |  | > 100 | > 100 | 0.5 | 0.003 (≈ 0.0118 µM) | 2.4 (≈ 9.4 µM) | 1.5 | > 150 |  | > 150 |  | 
6 | Cc1nn([C@H]2C[C@H](O)[C@@H](CO)S2)c(=O)nc1O | 1.3 (≈ 5.01 µM) |  | 14 | 2.2 (≈ 8.48 µM) | > 200 | > 200 | 3.2 (≈ 12.3 µM) | 18 (≈ 69.4 µM) | > 200 | > 200 | 4.1 | 166 | 2.5 | ≥ 5
7 | CCc1nn([C@H]2C[C@H](O)[C@@H](CO)S2)c(=O)nc1O | 120 (≈ 439 µM) | > 40 | > 40 | > 200 | > 200 | > 40 | > 200 | > 200 | > 40 | > 40 | > 40 |  | > 40 | 
8 | CCCc1nn([C@H]2C[C@H](O)[C@@H](CO)S2)c(=O)[nH]c1=O | > 200 | > 40 | > 40 | > 200 | > 200 | > 40 | > 200 | 120 (≈ 418 µM) | > 40 | > 40 | > 40 | > 40 | > 40 | 
9 | Cc1nn([C@H]2C[C@H](O)[C@@H](CO)S2)c(=O)nc1N | 24 (≈ 92.9 µM) | > 40 | > 40 | 24 (≈ 92.9 µM) | > 200 | > 40 | 24 (≈ 92.9 µM) | 120 (≈ 465 µM) | > 40 | > 40 | > 40 | > 40 | > 40 | 
